The source made the active and inactive calls. The rule behind the calls is not given here.

Series [1] can be described thus: Unbound drug level in brain of twitcher mouse model of Krabbe's disease at 90 mg/kg,ip administered once daily for 20 days measured 1 hr post-last dose. The class given is ADME, organism-based. The settings on record: in vivo. The essentials: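 Twitcher mice dosed i.p. once daily for 20 days, sacrificed 1 h after last dose (day 20); drug measured in plasma and brain; unbound levels from unbound fractions (mean of two technical replicates); N = 3 males + 3 females per group.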

Series [2] in a line: Ratio of unbound drug level in brain of twitcher mouse model of Krabbe's disease at 30 mg/kg,ip administered once daily for 20 days measured 1 hr post-last dose to EC50 for inhibition of acid ceramidase in Krabbe's disease patient-derived primary fibroblasts. In kind it is organism-based. The settings on record: in vivo. The essentials: (§1)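 Twitcher mice (3 males + 3 females per group) got 30 or 90 mg kg–1 i.p. once daily for 20 days from postnatal day 10 and were sacrificed 1 h after the day-20 dose. Plasma and brain levels were measured, and unbound brain level came from brain fraction unbound (two technical replicates). The EC50 was from Krabbe patient primary fibroblasts exposed 2 h to a concentration series (two independent experiments, duplicates).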

In series [3] the test system is Mus musculus. Kind of series: Neuroprotective activity in ip dosed C57BL/6J/129SvEV mouse model of Gaucher's disease assessed as reduction in GluSph (d18:1) level in brain administered once daily for 14 days measured 1 hr post-last dose by MS analysis. The class given is functional, organism-based. The essentials:
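4L;C* mice (neuropathic Gaucher model) given 30 or 90 mg kg–1 i.p. once daily for 14 days from postnatal day 5; killed 1 h after last dose; brain GluSph (d18:1) measured; N = 4–8 per group, mixed sexes.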

Series [4] in a line: Ratio of unbound drug level in brain of C57BL/6J/129SvEV mouse model of Gaucher's disease at 90 mg/kg, ip administered once daily for 14 days measured 1 hr post-last dose to EC50 for inhibition of acid ceramidase in Krabbe's disease patient-derived primary fibroblasts. In kind it is organism-based. The settings on record: in vivo. The essentials:
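Gaucher-model 4L;C* mice (N = 4–8, mixed sexes) got 30 or 90 mg kg–1 i.p. once daily for 14 days from postnatal day 5 and were sacrificed 1 h after the day-14 dose. Compound levels were measured in plasma and brain, and unbound brain level came from brain fraction unbound (two technical replicates). The reference EC50 was from Krabbe patient primary fibroblasts incubated 2 h across concentrations (two independent experiments, duplicates).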

Series [5] concerns the target T1, Acid ceramidase (Homo sapiens) (UniProt Q13510).
T1 sequence (whole entry): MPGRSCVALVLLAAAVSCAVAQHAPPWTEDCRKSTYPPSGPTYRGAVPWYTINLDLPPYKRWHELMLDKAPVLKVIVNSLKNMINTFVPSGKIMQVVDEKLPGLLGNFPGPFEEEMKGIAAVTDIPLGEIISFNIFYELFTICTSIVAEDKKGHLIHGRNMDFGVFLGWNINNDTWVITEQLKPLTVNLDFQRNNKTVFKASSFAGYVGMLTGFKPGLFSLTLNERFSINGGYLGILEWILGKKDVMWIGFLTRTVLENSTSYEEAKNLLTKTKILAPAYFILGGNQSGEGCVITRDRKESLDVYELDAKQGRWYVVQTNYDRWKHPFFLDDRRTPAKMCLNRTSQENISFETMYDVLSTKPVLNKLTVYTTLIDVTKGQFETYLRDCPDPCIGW
Kind of series: Inhibition of acid ceramidase in human SH-SY5Y cells assessed as increase in intracellular accumulation of Cer (d18:0/16:0) at 10 uM measured up to 6 hrs by LC/MS analysis. The class given is cell-based. The essentials: (§2)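 Human neuroblastoma SH-SY5Y cells incubated with compound at 10 μM for 30 min, 1 h, 3 h and 6 h; AC activity by LC/MS-based activity assay; Cer (d18:0/16:0), Cer (d18:1/16:0), sphingosine, SM (d18:1/16:0) and HexCer (d18:1/16:0) quantified by LC/MS.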

In a further series the target is T2, Acid ceramidase (Homo sapiens, UniProt Q13510).
T2 sequence (Q13510 whole entry): T1 sequence (whole entry)
Kind of series: Time-dependent inhibition of human acid ceramidase expressed in HEK293 cells using Rbm14-12 as substrate by fluorescence assay. The class given is cell-based. The essentials: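 hAC-enriched lysates with fluorogenic substrate Rbm 14-12; vehicle 1% DMSO; time-dependent inhibition analysed for ki/KI and ki; two independent experiments, each in two technical replicates.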

In series [6] the target is T1, Acid ceramidase (Homo sapiens). Kind of series: Inhibition of acid ceramidase in human SH-SY5Y cells assessed as increase in intracellular accumulation of Cer (d18:1/16:0) at 10 uM measured up to 6 hrs by LC/MS analysis. The class given is cell-based. In outline:
as §2

For series [7], the system named is Mus musculus. Kind of series: Neuroprotective activity in ip dosed Twitcher mouse model of Krabbe's disease assessed as reduction in GalSph (d18:1) level in brain administered once daily for 20 days measured 1 hr post-last dose by MS analysis. In kind it is functional, organism-based. The essentials:
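Twitcher mice dosed i.p. at 30 or 90 mg kg–1 once daily for 20 days from postnatal day 10; sacrificed 1 h after last dose; brain GalSph (d18:1) measured; N = 3 males + 3 females per group.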

Series [8] in a line: Ratio of unbound drug level in brain of twitcher mouse model of Krabbe's disease at 90 mg/kg,ip administered once daily for 20 days measured 1 hr post-last dose to EC50 for inhibition of acid ceramidase in Krabbe's disease patient-derived primary fibroblasts. In kind it is organism-based. The settings on record: in vivo. The essentials: as §1
Series [9] addresses T1, Acid ceramidase (Homo sapiens). Kind of series: Inhibition of acid ceramidase in human SH-SY5Y cells assessed as decrease in sphingosine level measured after 3 hrs by LC/MS analysis. The class given is cell-based. In outline: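 SH-SY5Y neuroblastoma cells exposed 3 h to 1, 2.5, 5 and 10 μM; AC activity by LC/MS-based assay; ceramide species, sphingosine, SM and HexCer (d18:1/16:0) quantified by LC/MS; means ± S.E.M. of at least six determinations, experiment repeated twice.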

For series [10] the target is unchanged. Kind of series: Inhibition of acid ceramidase in human SH-SY5Y cells assessed as change in intracellular accumulation of HexCer (d18:1/16:0) at 10 uM measured up to 6 hrs by LC/MS analysis. In kind it is cell-based. In outline: as §2
Series [11] has as its target T3, Lysosomal acid glucosylceramidase (Homo sapiens) (UniProt P04062).
T3 sequence (whole entry): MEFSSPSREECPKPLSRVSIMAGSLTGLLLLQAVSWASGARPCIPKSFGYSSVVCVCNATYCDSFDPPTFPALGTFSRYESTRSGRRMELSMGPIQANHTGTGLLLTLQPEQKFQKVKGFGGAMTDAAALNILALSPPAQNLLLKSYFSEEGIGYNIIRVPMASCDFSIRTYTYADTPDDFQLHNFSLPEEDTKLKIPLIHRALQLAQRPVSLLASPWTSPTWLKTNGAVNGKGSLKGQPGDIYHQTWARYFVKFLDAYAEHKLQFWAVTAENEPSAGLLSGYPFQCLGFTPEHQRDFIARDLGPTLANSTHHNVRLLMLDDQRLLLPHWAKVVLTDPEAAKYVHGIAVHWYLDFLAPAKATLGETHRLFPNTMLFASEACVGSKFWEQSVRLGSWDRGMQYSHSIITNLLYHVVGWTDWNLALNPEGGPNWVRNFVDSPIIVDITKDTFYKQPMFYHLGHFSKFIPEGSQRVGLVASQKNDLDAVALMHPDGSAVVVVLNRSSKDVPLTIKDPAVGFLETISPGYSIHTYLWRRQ
Kind of series: Inhibition of human full length GCase at 1 to 10 uM using 4-MUG as fluorogenic substrate incubated for 15 mins by fluorescence based assay.

Series [12] is described as follows: Toxicity in C57BL/6 mouse assessed as clinical abnormalities at 20 to 120 mg/kg, ip administered for 4 days. In kind it is organism-based. The settings on record: in vivo, 96 h.

As for `CC(C)CNC(=O)n1c(=O)oc2cc(C3CCN(C)CC3)ccc21`, the “Drug uptake(free)” value in series [1] is 2.15 µM. Moreover, the values for the Ratio in series [2], in series [4] and in series [8] were 2, 6.4 and 5.2, respectively. For the same compound, the Activity result with Mus musculus [3] is “Dose-dependent effect”; in the series on Mus musculus [7], “Dose-dependent effect”; in [12], “Non-Toxic”. In addition, the inhibition result in series [5] and in [6] was “Active” throughout. The kinact at Acid ceramidase is 0.15 min⁻¹. In addition, the inhibition entry in [9] is “Dose-dependent effect”. Moreover, the inhibition entry in [10] and in series [11] was “inactive” in each case.

Broadly, the kinact is the rate constant of inactivation at saturating inhibitor.
